# Shown are actives, neighbours in structure and some others; about 2.2% of the full set was active somewhere.
# CHRM1 antagonist – blocks human M1 muscarinic receptor | P11229 | CHO-K1 hM1, Fluo-8 calcium fluorescence, ACh EC80 antagonist | inhibition, % at 3 µM | actives 1.3% (n = 360,000);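 active = percent inhibition above its own plate's cutoff, namely the mean of that plate's compound wells plus 3 SD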;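 also: peak over basal fluorescence ratio during 140 s after agonist addition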
# CHRM5 agonist – CHRM5 agonism in calcium assay | P08912 | CHO-K1 hM5 cells, Fluo-8 calcium fluorescence; 0% DMSO wells, 100% maximal acetylcholine response | activation, % at 3 µM | actives 0.19% (n = 360,000) | AID 624037;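 active = activation above the run's mean over test compounds plus 3 SD, cut at about 23% in these data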;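 also: signal is peak over basal fluorescence ratio across the kinetic read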
# Target sequence (P08912 whole entry, looked up): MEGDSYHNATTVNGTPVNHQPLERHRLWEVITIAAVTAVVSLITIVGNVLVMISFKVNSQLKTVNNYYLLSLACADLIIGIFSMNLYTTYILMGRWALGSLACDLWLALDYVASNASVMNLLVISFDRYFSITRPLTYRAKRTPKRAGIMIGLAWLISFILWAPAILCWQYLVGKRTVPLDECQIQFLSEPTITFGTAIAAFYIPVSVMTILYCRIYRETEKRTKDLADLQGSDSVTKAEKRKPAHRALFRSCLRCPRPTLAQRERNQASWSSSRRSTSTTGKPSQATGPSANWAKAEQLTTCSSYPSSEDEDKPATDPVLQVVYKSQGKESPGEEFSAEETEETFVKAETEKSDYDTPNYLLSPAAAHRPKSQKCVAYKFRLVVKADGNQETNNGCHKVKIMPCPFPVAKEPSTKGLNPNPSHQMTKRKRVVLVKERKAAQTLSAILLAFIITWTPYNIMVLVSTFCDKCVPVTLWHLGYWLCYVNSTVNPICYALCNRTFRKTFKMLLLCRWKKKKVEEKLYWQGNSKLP
# CHRM5 PAM – positive allosteric modulators of human muscarinic M5 receptor | P08912 | CHO-K1 hM5, Fluo-8 calcium, ACh EC20 PAM; 0% = ACh EC20, 100% = ACh EC100 | activation, % at 3 µM | actives 0.3% (n = 360,000);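 active = activation above the run cutoff, the mean activation of all test compounds plus 3 SD, cut at about 18% in these data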
#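 Assay system – human M5 receptor in CHO-K1 cells · Read-out – % activation, ACh-normalized · Technique – Fluo-8 calcium fluorescence · Dosing – single-point, 3 µM nominal · Incubation – Fluo-8 loading 80 min at 37 °C plus 30 min room temperature · Repeats – singlicate, one well per test compound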
# M5 antag – CHRM5 antagonism in calcium assay; P08912; CHO-hM5 cells, Fluo-8 calcium fluorescence, ACh EC80; inhibition, % at 3 µM; actives 0.59% (n = 360,000);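 active = inhibition above a per-plate cutoff, the mean of that plate's test compounds plus 3 SD, cut at about 27% in these data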
# M1 PAM – positive allosteric modulators of human M1 muscarinic receptor | P11229 | AID 588819 | actives 0.088% (n = 360,000) | CHO-K1 hM1, Fluo-8 calcium fluorescence, ACh EC20; 0% = ACh EC20, 100% = maximal ACh | activation, % at 3 µM; in the data active = activation above about 19%, passing the limit was not always enough
# M1 ag – human M1 muscarinic receptor agonism | activation, % at 3 µM | CHO-K1 hM1, Fluo-8 calcium fluorescence, agonist mode; 0% DMSO, 100% acetylcholine EC100 | AID 588814 | P11229 | actives 0.33% (n = 360,000);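 active = activation above the run's mean compound activation plus 3 SD, cut at about 16% in these data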;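 also: peak over basal fluorescence ratio within a 140 s kinetic read after compound addition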
# Hits are given with their value; i = inactive.
SMILES,CHRM1 antagonist,CHRM5 agonist,CHRM5 PAM,M5 antag,M1 PAM,M1 ag
CC(=O)c1ccc(N2CCN(CC(O)COC(c3ccccc3)c3ccccc3)CC2)cc1 (configuration not stated),91,i,i,i,i,i
CC1(C)Cc2ccccc2-c2nnc(-c3ccccn3)n21,i,i,i,i,i,i
Cc1ccc(-c2nc3ccc(Cl)cc3n2OC(C)C(=O)O)cc1 (configuration not stated),i,i,i,i,i,i
CC(Oc1ccccc1)c1ccnn1S(=O)(=O)c1ccccc1 (configuration not stated),i,i,20,i,i,i
OCC1(Cc2ccccc2)CCCN(Cc2ccc(-c3ccco3)cc2)C1 (configuration not stated),44,i,i,i,i,i
CCN(CC)C1CCN(C(=O)CCn2nnnc2CN2CCOCC2)C1 (configuration not stated),i,i,i,i,i,i
CCOc1ccc(C(=O)NCC(=O)N2CCN(C/C=C/c3ccccc3)CC2)cc1OCC,30,i,i,i,i,27
CCn1c(=O)n(CC)c2cc(N3CCCC3)c(NC(=O)c3c(F)cccc3F)cc21,i,i,i,i,i,i
O=C(c1cc(-c2ccccc2O)on1)N1CCc2ccccc2C1,i,i,i,i,i,i
CN(C)CCC#CC1(O)c2ccccc2-c2ccccc21,66.0,i,i,i,i,i
CC1(C)CC(=O)C2=C(C1)N=C1SCCC(=O)N1C2c1ccccc1 (configuration not stated),36,i,i,i,i,i
O=C(CSc1nc(C2CC2)nc2ccccc12)Nc1ccccc1N1CCOCC1,i,i,i,i,i,i
CC(C)c1ccc(-c2nc3c([nH]2)c(=O)n(C)c(=O)n3C)cc1,i,i,i,i,i,i
COc1ccc(S(=O)(=O)Nc2ccc3c(c2)C(=O)N([C@H](C)CO)C[C@H](C)[C@@H](CN(C)C(=O)Nc2c(C)noc2C)O3)cc1,i,i,i,i,i,i
COc1ccc2c(c1)OC[C@H]1[C@H]2N2C(=O)c3cc(OC)ccc3NC(=O)[C@@]2(C)[C@H]1c1ccccc1,27,i,i,i,i,i
CCOC(=O)c1nonc1NC(C)=O,i,i,i,i,i,i
Cc1ccc(CNC(=O)c2ccc(N3CCC4(CC3)CC(c3ccccc3)=NO4)c(N)c2)cc1,i,i,i,i,i,i
Cc1ccc2c(Cl)c(C(=O)NCC(c3ccco3)N3CCCC3)sc2c1 (configuration not stated),i,i,i,27,i,i
CCN(CC)CCN1C(=O)/C(=C\c2ccc(Cl)c([N+](=O)[O-])c2)SC1=Nc1ccc(OC)cc1,i,i,i,29.8,i,i
CC1=CN2C(=N)/C(=C\c3cn(CCCOc4ccccc4)c4ccccc34)C(=O)N=C2S1,i,i,i,i,i,i
O=C1CC2(CCN(C(=O)C3CC(=O)N(c4ccccc4)C3)CC2)Oc2ccccc21 (configuration not stated),i,i,i,i,i,i
Cc1nnsc1C(=O)NC1CCCc2c1cnn2-c1ccc(F)cc1F (configuration not stated),31.3,i,i,i,i,i
CN(C)CCOC(=O)C1(c2ccccc2)CCOCC1,23,i,i,i,i,i
Brc1ccc(CNCc2cccs2)cc1,i,i,i,i,i,i
CCN1CCN(c2ncc(C(=O)Nc3cc(Cl)c(OC)cc3OC)c3ccccc23)CC1,33.7,i,i,i,i,i
SMILES,CHRM1 antagonist,CHRM5 agonist,CHRM5 PAM,M5 antag,M1 PAM,M1 ag
O=C(COC(=O)/C=C/c1ccc(S(=O)(=O)N2CCOCC2)cc1)NCc1ccc(Cl)cc1,i,i,19,i,i,i
CCN(CC)CC(=O)N1N=C(c2cccs2)CC1c1ccco1 (configuration not stated),51,i,i,i,i,i
CCN(CC)c1ccc(S(=O)(=O)N2CCOCC2)cc1NC(=O)COC(=O)/C=C/c1ccc(C)o1,i,i,i,31,i,i
C[C@@H]1CN([C@@H](C)CO)C(=O)CCCn2nncc2CO[C@H]1CN(C)Cc1ccc(Oc2ccccc2)cc1,40,i,i,i,i,i
O=c1[nH]c2ccccc2nc1/C=C(\O)c1cccs1,i,31,i,i,i,18
CCC1CCCCN1CCCNC(=O)CSc1nc2nc(C)c(Cc3ccccc3)c(C)n2n1 (configuration not stated),25,i,i,i,i,i
O=C(O)c1ccccc1C(=O)c1ccc(N2CCCC2)c([N+](=O)[O-])c1,i,i,i,i,i,i
CSc1ccc(C(=O)C2CCCN(Cc3cccc4nccnc34)C2)cc1 (configuration not stated),68,i,i,i,i,i
CCN(CC)c1ccc2cc(C=O)c(=O)oc2c1,i,29,i,i,i,53
Cc1cc(C(=O)NNC(=S)Nc2ccccc2)nn1C,i,i,i,i,i,i
CCCN(CCC)CCCNC(=O)C1CCC(CNS(=O)(=O)c2cccc3nsnc23)CC1 (configuration not stated),51,i,i,i,i,i
C[n+]1cn(CC(O)COCc2ccccc2)c2ccccc21 (configuration not stated),i,i,i,i,i,i
CN1CCC(=C2c3ccccc3C(O)c3ccccc32)CC1 (configuration not stated),100,i,i,99,i,i
COc1ccc(CCN2C(=O)NC(NS(=O)(=O)c3ccc(NC(C)=O)cc3)(C(F)(F)F)C2=O)cc1OC (configuration not stated),i,i,i,i,i,i
Cc1nnsc1C(=O)NC1CCCc2c1cnn2-c1cc(F)cc(F)c1 (configuration not stated),i,i,i,i,i,i
Cc1cccc(Nc2nc(-c3c(C)nc4ccccn34)cs2)c1,37.0,i,i,34.8,i,i
CCN1CCN(c2ncc(C(=O)N3CCN(c4ccccc4OC)CC3)c3ccccc23)CC1,21.1,i,i,i,i,i
COc1cc2c(cc1OC)C(c1cccc([N+](=O)[O-])c1)NC(=O)C2 (configuration not stated),i,i,i,i,i,i
Cc1ccc2c(c1)NC(=O)C(CC(=O)NCCN(CC(C)C)CC(C)C)O2 (configuration not stated),27.5,i,i,i,i,i
CN(C)CCCCCNCCCNC(=O)/C=N\O,i,i,i,i,i,i
CCCC(=O)Nc1ccc(C(=O)NNC(=S)NC(=O)c2cccs2)cc1,i,i,i,i,i,i
CCOc1ccc(C(CC(=O)O)NC(=O)COc2ccc3ccccc3c2)cc1OC (configuration not stated),i,i,i,i,i,i
O=C(Cc1ccc(Cl)cc1Cl)Nc1ccncc1Cl,i,i,i,30,i,i
CC(C(=O)OCC(=O)c1c(N)n(C)c(=O)n(C)c1=O)N1C(=O)c2ccccc2C1=O (configuration not stated),i,i,i,i,i,i
C=C(C)[C@@H]1CC=C(CN2CCN(Cc3ccccc3)CC2)CC1,38,i,i,i,i,i
